Screening results from PubChem.
M1 agonist – M1 muscarinic receptor agonism | CHO-M1 cells, Fluo-4 calcium fluorescence, agonist mode; active compounds read high | B-score at 10 µM | 3% of 64,000 active | AID 626;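 active = fluorescence rise, raw or as B-score row- and column-corrected plate score, outside the 99.7% band of its plate's samples, either direction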
M1 antagonist – antagonists of rat M1 muscarinic receptor | AID 628 | CHO-M1 cells, Fluo-4 calcium, ACh EC80 antagonist mode; active compounds read low | B-score at 10 µM | 3.4% of 64,000 active | P08482;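 active = calcium fluorescence response, raw or row-and-column corrected B-score, differing from the plate sample mean either way at a set confidence level, mostly lower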
Target sequence (P08482 whole entry, looked up): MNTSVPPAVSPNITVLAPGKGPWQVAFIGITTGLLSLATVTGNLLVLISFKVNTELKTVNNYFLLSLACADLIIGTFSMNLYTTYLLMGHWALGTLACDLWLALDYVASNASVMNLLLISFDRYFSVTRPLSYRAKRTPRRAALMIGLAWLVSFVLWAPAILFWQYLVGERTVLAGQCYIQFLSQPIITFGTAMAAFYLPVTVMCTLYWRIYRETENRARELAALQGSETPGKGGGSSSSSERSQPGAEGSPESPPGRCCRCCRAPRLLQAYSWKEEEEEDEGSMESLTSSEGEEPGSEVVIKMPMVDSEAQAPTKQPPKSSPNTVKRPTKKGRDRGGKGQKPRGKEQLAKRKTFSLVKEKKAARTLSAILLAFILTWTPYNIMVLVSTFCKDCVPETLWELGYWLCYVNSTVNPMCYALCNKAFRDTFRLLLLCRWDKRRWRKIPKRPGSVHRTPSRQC
S1P3 agonist – S1P3 (human) receptor agonism | Q99500 | S1P3 NFAT-BLA reporter cells, FRET ratio; relative to 1 µM S1P, basal subtracted | activation, % at 4.5 µM | 0.1% of 60,000 active | AID 373;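 active = activation above the screen-wide mean plus 3 SD, cut at about 4.5% in these data, passing the limit was not always enough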
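material = human S1P3 NFAT-BLA reporter CHO cells | schedule = 4 h compound at 37 °C, 2 h substrate at RT | measured by = fluorescent BLA substrate, ex 405 nm, em 460/535 nm ratio | controls = 1 µM S1P reference | replication = primary once, confirmation triplicate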
D1 mod – D1 dopamine receptor (human) allosteric modulation | P21728 | HEK293 D1, CRE-luciferase, dopamine EC30 potentiation; actives deviate in either direction | B-score at 10 µM | 5.9% of 58,000 active;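 active = luminescence count or its row- and column-corrected plate score outside the 99.7% band of the plate's sample wells, on either side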
S1P1 ag pot – activates or potentiates agonism at human S1P1 receptor | activation, % at 9.5 µM | 0.57% of 56,000 active | P21453 | S1P1 CRE-bla cells, forskolin, beta-lactamase FRET, potentiator mode; S1P1 agonist co-added at EC20, 2 nM; 100% = saturating reference agonist, 0% = basal;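 active = activation above a cutoff set at the mean activation of all tested compounds plus 3 SD, cut at about 54% in these data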;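 also: forskolin at 4 µM as EC80 and the EC20 agonist is SEW2871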
D1 mod confirm – D1 receptor (human) allosteric modulation, confirmed | HEK293 D1 CRE-luciferase, dopamine EC30 potentiation; active compounds read high | AID 642 | 88% of 2,200 active | luminescence at 10 µM | shares compounds with D1 mod;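 active = luminescence in either of two replicates above the same-plate mean plus 3 SD of the low-dose dopamine control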
D1 ag no DA – secondary test of D1 modulators: activity without dopamine; shares compounds with D1 mod; HEK293 D1 CRE-luciferase, luminescence, no dopamine; active compounds read high; luminescence at 10 µM; 0.8% of 1,900 active; AID 646; in the data active = luminescence above about 3900
Isoprot counter – alters isoproterenol CRE-luciferase response in HEK293 cells. shares compounds with D1 mod. HEK293 D1 CRE-luciferase, isoproterenol EC30 counter-screen. calls only at 10 µM. 63% of 2,200 active. AID 647;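 active = luminescence in either replicate above plate mean of wells with a partly effective reference agonist dose plus 3 SD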;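 also: isoproterenol raises cAMP through native beta-adrenoceptor Gs so signal bypasses D1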
Each line names hits and unclear results; the compound was inactive in the other large screens (follow-up assays come after a bar, where shown). Most compounds without a hit are left out; they make up all but 11% or so of the library.

COC(=O)c1cc(N2C(=O)C3C(C2=O)C2(C)C=CC3(C)O2)ccc1Cl (stereo not given)	none
COc1ccc(S(=O)(=O)NCC2CCC(C(=O)N3CCC4(CC3)OCCO4)CC2)cc1 (stereo not given)	none (no result: S1P3 agonist, S1P1 ag pot)
Clc1ccc(CSc2nnc(-c3ccccn3)n2Cc2ccco2)c(Cl)c1	none (no result: S1P3 agonist, S1P1 ag pot)
COc1cccc2cc(C(=O)Nc3cccnc3N3CCOCC3)c(=O)oc12	none (no result: S1P3 agonist, S1P1 ag pot)
CCC(=O)n1nc(-c2ccco2)nc1N	D1 mod 15 (no result: S1P1 ag pot) | D1 mod confirm 6080 | D1 ag no DA inactive | Isoprot counter inactive
COc1ccc(S(=O)(=O)N2CCSC2c2ccc(OC)c(OC)c2)cc1 (stereo not given)	D1 mod 4.2 | D1 mod confirm 10220 | D1 ag no DA inactive | Isoprot counter inactive
CC(C)(C)C1=Nn2c(nnc2-c2ccccc2F)SC1	D1 mod 21.4 | D1 mod confirm 20880 | Isoprot counter active
COc1ccc(CCN2CC(C#N)=C3c4cc(OC)c(OC)cc4CCN3C2)cc1OC	D1 mod 5 | D1 mod confirm 14004 | D1 ag no DA inactive | Isoprot counter active
c1ccc(N2CCN(c3cnccn3)CC2)nc1	none (no result: S1P3 agonist, D1 mod, S1P1 ag pot)
COc1ccccc1N(CC(O)CN1C(=O)NC(C)(C)C1=O)S(=O)(=O)c1ccc(C)cc1 (stereo not given)	none
Cc1ccc(-c2nc3ncccn3c2NC(=O)C2CC2)cc1	D1 mod 2.8 | D1 mod confirm 8360 | D1 ag no DA inactive | Isoprot counter inactive
Cc1cccc(-n2c(=O)[nH]c3c(C(N)=O)nc(CC(C)C)nc32)c1	D1 mod 10.9 | D1 mod confirm 15452 | D1 ag no DA inactive | Isoprot counter active
COC(=O)c1sccc1NC(=O)Cn1nnc(-c2ccc(C)cc2)n1	D1 mod 2.42 (no result: S1P1 ag pot) | D1 mod confirm inactive | D1 ag no DA inactive | Isoprot counter inactive
COc1cc2c(cc1OC)/C(=C/C#N)NC(C)(C)C2	D1 mod 10 | D1 mod confirm 16360 | D1 ag no DA inactive | Isoprot counter active
Cc1cc(C)c2c(c1)-c1cc(C)nn1C(c1ccc3c(c1)OCO3)N2 (stereo not given)	D1 mod 4.42 | D1 mod confirm 10424 | Isoprot counter active
CS(=O)(=O)c1nc(-c2ccccc2)cc(C(F)(F)F)n1	D1 mod 4.1 (no result: S1P3 agonist, S1P1 ag pot) | D1 mod confirm 6308 | Isoprot counter inactive
O=C(NC1CCCCC1)c1nn2c(C(F)(F)F)cc(-c3ccco3)nc2c1Br	none
COc1cc2c(cc1OC)C1=C(C#N)CC/C(=N\S(=O)(=O)c3ccccc3)N1CC2	D1 mod 8.7 | D1 mod confirm 18960 | Isoprot counter active
C=C(C)CSc1nc(N)cc(=O)[nH]1	none
Cc1nc2sc3c(c2c2nc(-c4ccco4)nn12)CC(C)(C)OC3	none (no result: M1 agonist, M1 antagonist)
O=C(Cn1c(=O)n(Cc2ccc3c(c2)OCO3)c(=O)c2ccccc21)N1CCCc2ccccc21	D1 mod 6 | D1 mod confirm 10984 | D1 ag no DA inactive | Isoprot counter active
CC(C)C1Cc2c(C#N)c(N)sc(=S)c2CO1 (stereo not given)	D1 mod 10.5 | D1 mod confirm 21832 | D1 ag no DA inactive | Isoprot counter active
Cc1cc(NC(=O)c2sccc2C)n(-c2cccc(Cl)c2)n1	D1 mod 4.9 | D1 mod confirm 12892 | D1 ag no DA inactive | Isoprot counter active
CCc1nc2ccccc2n1Cc1ccc(OC)c(OC)c1	D1 mod 6.2 (no result: S1P3 agonist, S1P1 ag pot) | D1 mod confirm 18880 | D1 ag no DA inactive | Isoprot counter active
CSc1nc(N2CCOCC2)c2c3c(sc2n1)CCCC3	D1 mod 10.9 | D1 mod confirm 11612 | D1 ag no DA inactive | Isoprot counter active
O=C(O)C1C2C=CC(C2)C1C(=O)Nc1ccc(C(=O)N2CCCCC2)cc1 (stereo not given)	none (no result: S1P1 ag pot)
CN1CCc2c(sc3c2c(=O)n(-c2ccccc2)c2nnc(SCc4ccccc4F)n32)C1	none
Cc1cc2n(n1)C(c1ccco1)Nc1ccccc1-2 (stereo not given)	none (no result: D1 mod)
Cc1oc2nc(SCCCC(=O)NCCO)nc(N)c2c1C	none
O=C(COc1cc(Cl)c(Cl)cc1Cl)Nn1cnnc1	none (no result: S1P1 ag pot)
